# Experimental data published in paper PMC5598375 (Toxicology Reports, 2014).
# Marks after values point to notes of the source that are not given here.
# How the values were obtained:
# [1] = test system: 48 h-larvae mwh +/+ flr^3; assay: Wing spot test; assay type: in vivo, Drosophila melanogaster; conditions: for Small single spots (1–2 cells), statistical diagnosis / Total spots, statistical diagnosis: m = 2; for Small single spots (1–2 cells), statistical diagnosis / Total spots, statistical diagnosis / Large single spots (>cells), statistical diagnosis / Twin spots, statistical diagnosis: vs control; for Large single spots (>cells), statistical diagnosis / Twin spots, statistical diagnosis: m = 5
# Method in brief: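 Crosses: mwh/mwh females × flr3/TM3,Bds males mated 2 h, eggs laid over 2 h. 48 h larvae were collected on 20% sucrose, washed in 24 ± 1 °C water, held 24 h in the dark on filter paper with PP-IX (0–69 mM in 5% sucrose), then fed CrO3 (0.025–2.5 mM) in instant medium, in triplicate. Non-Ser wings were scored at 40× for small (1–2 cells), large and twin spots. Frei–Würgler one-sided test, α=β=0.05, m multiplication factor.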
# [2] = test system: 48 h-old mwh+/+flr^3 larvae; assay: Toxicity test; assay type: in vivo, Drosophila melanogaster; conditions: for % of non-viable larvae / No. of viable larvae ± SEM: 500 larvae
smiles,measurement,setting,value
"[O]=[Cr](=[O])=[O] [CrO3, chromium trioxide]",Large single spots (>cells) per wing,"[1]; CrO3 0.025 mM, 120 wings",0.04 spots per wing
same,"Large single spots (>cells), number of spots","[1]; CrO3 0.025 mM, 120 wings",5
same,Small single spots (1–2 cells) per wing,"[1]; CrO3 0.025 mM, 120 wings",0.26 spots per wing
same,"Small single spots (1–2 cells), number of spots","[1]; CrO3 0.025 mM, 120 wings",31
same,Total spots per wing,"[1]; CrO3 0.025 mM, 120 wings",0.33 spots per wing
same,"Total spots, number of spots","[1]; CrO3 0.025 mM, 120 wings",40
same,Twin spots per wing,"[1]; CrO3 0.025 mM, 120 wings",0.03 spots per wing
same,"Twin spots, number of spots","[1]; CrO3 0.025 mM, 120 wings",4
same,"Small single spots (1–2 cells), statistical diagnosis",[1]; CrO3 0.025 mM,−
same,"Total spots, statistical diagnosis",[1]; CrO3 0.025 mM,−
same,"Large single spots (>cells), statistical diagnosis",[1]; CrO3 0.025 mM,−
same,Statistical significance of spot induction vs control,"[1]; CrO3 0.25 mM and higher, all kinds of spots",Statistical significant differences were found for all kinds of spots
same,Large single spots (>cells) per wing,"[1]; CrO3 0.25 mM, 150 wings",0.11 spots per wing
same,"Large single spots (>cells), number of spots","[1]; CrO3 0.25 mM, 150 wings",16
same,Small single spots (1–2 cells) per wing,"[1]; CrO3 0.25 mM, 150 wings",0.43 spots per wing
same,"Small single spots (1–2 cells), number of spots","[1]; CrO3 0.25 mM, 150 wings",64
same,Total spots per wing,"[1]; CrO3 0.25 mM, 150 wings",0.59 spots per wing
same,"Total spots, number of spots","[1]; CrO3 0.25 mM, 150 wings",88
same,Twin spots per wing,"[1]; CrO3 0.25 mM, 150 wings",0.05 spots per wing
same,"Twin spots, number of spots","[1]; CrO3 0.25 mM, 150 wings",8
same,"Small single spots (1–2 cells), statistical diagnosis",[1]; CrO3 0.25 mM,+
same,"Total spots, statistical diagnosis",[1]; CrO3 0.25 mM,+
same,"Large single spots (>cells), statistical diagnosis",[1]; CrO3 0.25 mM,−
same,"Twin spots, statistical diagnosis",[1]; CrO3 0.25 mM,+
same,Large single spots (>cells) per wing,"[1]; CrO3 1.25 mM, 118 wings",0.36 spots per wing
same,"Large single spots (>cells), number of spots","[1]; CrO3 1.25 mM, 118 wings",42
same,Small single spots (1–2 cells) per wing,"[1]; CrO3 1.25 mM, 118 wings",0.63 spots per wing
same,"Small single spots (1–2 cells), number of spots","[1]; CrO3 1.25 mM, 118 wings",74
same,Total spots per wing,"[1]; CrO3 1.25 mM, 118 wings",1.12 spots per wing
same,"Total spots, number of spots","[1]; CrO3 1.25 mM, 118 wings",132
same,Twin spots per wing,"[1]; CrO3 1.25 mM, 118 wings",0.14 spots per wing
same,"Twin spots, number of spots","[1]; CrO3 1.25 mM, 118 wings",16
same,"Small single spots (1–2 cells), statistical diagnosis",[1]; CrO3 1.25 mM,+
same,"Total spots, statistical diagnosis",[1]; CrO3 1.25 mM,+
same,"Large single spots (>cells), statistical diagnosis",[1]; CrO3 1.25 mM,+
same,"Twin spots, statistical diagnosis",[1]; CrO3 1.25 mM,+
same,Large single spots (>cells) per wing,"[1]; CrO3 2.0 mM, 80 wings",0.52 spots per wing
same,"Large single spots (>cells), number of spots","[1]; CrO3 2.0 mM, 80 wings",42
same,Small single spots (1–2 cells) per wing,"[1]; CrO3 2.0 mM, 80 wings",0.81 spots per wing
same,"Small single spots (1–2 cells), number of spots","[1]; CrO3 2.0 mM, 80 wings",65
same,Total spots per wing,"[1]; CrO3 2.0 mM, 80 wings",1.79 spots per wing
same,"Total spots, number of spots","[1]; CrO3 2.0 mM, 80 wings",143
same,Twin spots per wing,"[1]; CrO3 2.0 mM, 80 wings",0.45 spots per wing
same,"Twin spots, number of spots","[1]; CrO3 2.0 mM, 80 wings",36
same,"Small single spots (1–2 cells), statistical diagnosis",[1]; CrO3 2.0 mM,+
same,"Total spots, statistical diagnosis",[1]; CrO3 2.0 mM,+
same,"Large single spots (>cells), statistical diagnosis",[1]; CrO3 2.0 mM,+
same,"Twin spots, statistical diagnosis",[1]; CrO3 2.0 mM,+
same,Large single spots (>cells) per wing,"[1]; CrO3 2.5 mM, 120 wings",1.97 spots per wing
same,"Large single spots (>cells), number of spots","[1]; CrO3 2.5 mM, 120 wings",236
same,Small single spots (1–2 cells) per wing,"[1]; CrO3 2.5 mM, 120 wings",2.87 spots per wing
same,"Small single spots (1–2 cells), number of spots","[1]; CrO3 2.5 mM, 120 wings",344
same,Total spots per wing,"[1]; CrO3 2.5 mM, 120 wings",6.95 spots per wing
same,"Total spots, number of spots","[1]; CrO3 2.5 mM, 120 wings",834
same,Twin spots per wing,"[1]; CrO3 2.5 mM, 120 wings",2.11 spots per wing
same,"Twin spots, number of spots","[1]; CrO3 2.5 mM, 120 wings",254
same,"Small single spots (1–2 cells), statistical diagnosis",[1]; CrO3 2.5 mM,+
same,"Total spots, statistical diagnosis",[1]; CrO3 2.5 mM,+
same,"Large single spots (>cells), statistical diagnosis",[1]; CrO3 2.5 mM,+
same,"Twin spots, statistical diagnosis",[1]; CrO3 2.5 mM,+
same,Frequency of mutation relative to the control group,[1]; higher CrO3 concentration (2.5 mM),20 times
same,% of non-viable larvae,[2]; CrO3 0.25 mM,10%
same,No. of viable larvae ± SEM,[2]; CrO3 0.25 mM,448 ± 0.3
same,No. of viable larvae ± SEM,[2]; CrO3 2.0 mM,325 ± 2.8
same,% of non-viable larvae,"[2]; CrO3 2.0 mM, significant to p < 0.05 compared with control",35 ^* %
same,Mortality,[2]; CrO3 2.5 mM,61%
same,Reduction of viability over the control,[2]; CrO3 2.5 mM,45%
same,No. of viable larvae ± SEM,[2]; CrO3 2.5 mM,194 ± 0.8
same,% of non-viable larvae,"[2]; CrO3 2.5 mM, significant to p < 0.05 compared with control",61 ^* %
same,Toxicity compared to the control,[2]; CrO3 2 and 2.5 mM,toxic
